Data set [1] has as its system Mycobacterium tuberculosis. The experiment in a line: Antibacterial activity against replicative stage Mycobacterium tuberculosis H37Rv after 7 days by MABA. Conditions: 168 h. It is filed as functional. Put shortly:
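MABA run in duplicate. H37Rv from fresh LJ medium grown in 7H9/OADC at 37 °C to McFarland no.1, then diluted 1:25 as inoculum. Compounds tested in serial dilutions. After 7 days, alamar blue/Tween 80 (1:1) added and plates re-incubated overnight.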

Data set [2] addresses T1, L-lysine-epsilon aminotransferase (Mycobacterium tuberculosis, UniProt P9WQ77).
T1 sequence (P9WQ77 whole entry): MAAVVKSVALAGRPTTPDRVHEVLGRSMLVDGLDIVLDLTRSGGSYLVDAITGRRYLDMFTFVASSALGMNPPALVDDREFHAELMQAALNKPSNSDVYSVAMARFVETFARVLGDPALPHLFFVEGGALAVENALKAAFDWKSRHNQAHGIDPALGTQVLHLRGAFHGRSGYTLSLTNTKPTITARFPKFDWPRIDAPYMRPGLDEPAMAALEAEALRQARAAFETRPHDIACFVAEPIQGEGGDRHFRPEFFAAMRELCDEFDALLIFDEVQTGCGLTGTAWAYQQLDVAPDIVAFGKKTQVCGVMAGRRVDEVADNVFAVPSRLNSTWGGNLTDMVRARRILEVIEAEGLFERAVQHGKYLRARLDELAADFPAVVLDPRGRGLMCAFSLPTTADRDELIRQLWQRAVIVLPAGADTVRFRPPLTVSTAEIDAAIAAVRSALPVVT
Put plainly: Inhibition of Mycobacterium tuberculosis LAT using L-lysine as substrate by spectroscopic method. Put shortly: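 Purified recombinant MTB LAT incubated 1 h at 37 °C in 200 mM phosphate pH 7.2 with 1.5 mM L-lysine, 1.5 mM α-ketoglutarate and 15 µM pyridoxal 5-phosphate, with compounds at several concentrations. Stopped with 10% TCA in ethanol. Products read as o-aminobenzaldehyde adduct at 465 nm and at 280 nm.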

A short description of data set [3]: Growth inhibition of mouse RAW264.7 cells at 50 ug/ml after 48 hrs by MTT assay relative to control. It is filed as cell-based. The conditions noted are these: read-out: GI. An outline of the steps: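 RAW 264.7 mouse macrophages exposed to compound at 50 µg/ml for 48 h. Viability read as MTT conversion to formazan.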
On the technique in general: Tetrazolium dyes change colour on reduction, which living cells bring about.

The subject of data set [4] is Mycobacterium tuberculosis. The experiment in a line: Antibacterial activity against Mycobacterium tuberculosis H37Rv nutrient starvation model assessed as log reduction in bacterial colonies at 10 ug/ml measured after 7 days by MPN assay. Format: functional. Put shortly: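 H37Rv grown in 7H9/OADC to OD 0.8–1.0, washed twice, then held in PBS in sealed bottles at 37 °C for 6 weeks. Starved aliquots exposed to compound at 10 µg/ml for 7 days. Persisters enumerated by MPN assay.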

Data set [5] concerns Mycobacterium tuberculosis. Put plainly: Antibiofilm activity against Mycobacterium tuberculosis assessed as log reduction in bacterial count at 10 ug/ml measured after 7 days by MPN assay. Format: functional. An outline of the steps: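 MTB inoculated 1:100 in Sauton's medium, sealed and grown 5 weeks at 37 °C to form a mature biofilm. Compound added to the medium (n=4) for 7 days. Tween-80 0.1% added, cells washed in PBS/10% glycerol/0.05% Tween-80 and homogenised. Persisters compared with solvent control by MPN assay.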

Data set [6] has as its system Mycobacterium tuberculosis. Put plainly: Antibacterial activity against Mycobacterium tuberculosis H37Rv infected in 3D culture of human PBMC assessed as colony forming units treated for 4 days measured after 3 days. Format: functional. Put shortly: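 PBMCs at 5x10^5 cells/well in collagen–fibronectin ECM (pH 7.0), infected with H37Rv at MOI 0.1, grown in RPMI with 20% human serum at 37 °C/CO2. Granulomas treated 4 days, then with or without Rif for 3 more days. Collagenase release, Triton X-100 lysis, 7H10 plating, cfu counted after 4 weeks.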

The subject of data set [7] is Mycobacterium tuberculosis. The experiment in a line: Antibacterial activity against non-replicative stage Mycobacterium tuberculosis H37Rv. Format: functional, organism-based.
In data set [8] the test system is Mycobacterium marinum. The experiment in a line: Antibacterial activity against Mycobacterium marinum ATCC BAA-535 infected in Zebra fish assessed as log reduction in bacterial counts at 5 mg/kg, po administered for 7 days by MPN assay. Format: functional. An outline of the steps: (§1)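 Adult zebrafish (n=6 per group) infected intraperitoneally with M. marinum ATCC BAA-535 grown at 30 °C in 7H9 broth (about 0.75 million bacteria). From day 7 after infection, drug given orally by micropipette for 7 days. Fish then homogenised, tissue taken up in 7H9 broth, and bacterial counts read by MPN assay.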

The subject of data set [9] is Mycobacterium marinum. The experiment in a line: Antibacterial activity against Mycobacterium marinum ATCC BAA-535 infected in Zebra fish assessed as log reduction in bacterial counts at 10 mg/kg, po administered for 7 days by MPN assay. Format: functional. An outline of the steps:
as §1

≈ marks a conversion by molar mass, not a printed value. Calls of active or inactive are those of the source. The rule behind the calls is not given here.

Usually MIC stands for the lowest concentration that inhibits growth of the organism. A low value points to greater potency. The term IC50 denotes the concentration at which inhibition is half-maximal. Lower therefore signals greater potency. `N#C/C(=C\c1ccc(OCc2ccccc2)cc1)c1nc2ccccc2s1` had an MIC in data set [1] of 68 µM (≈ 25 µg/mL). Moreover, it took 47.9 µM to reach half-maximal inhibition in data set [2] (IC50). Moreover, in data set [3], the inhibition at 48 h, 50 ug/ml came to 22.8%.

On to `N#C/C(=C\c1ccccc1OCC(=O)O)c1nc2ccccc2s1`, for which, in data set [1], the lowest concentration to inhibit growth (MIC) was 2.32 µM (≈ 0.78 µg/mL). Besides, in [2], it took 53.8 µM to reach half-maximal inhibition (IC50). Moreover, the inhibition at 48 h, 50 ug/ml in [3] was 52.3%.

As to `N#C/C(=C\c1ccc[nH]1)c1nc2ccccc2s1`, the MIC in data set [1] is above 99.6 µM. For the same molecule, in [2], the IC50 was determined as 17 µM. The inhibition at 48 h, 50 ug/ml in data set [3] was 56.4%.

Regarding `CO[C@H]1/C=C/O[C@@]2(C)Oc3c(C)c(O)c4c(O)c(c(/C=N/N5CCN(C)CC5)c(O)c4c3C2=O)NC(=O)/C(C)=C\C=C\[C@H](C)[C@H](O)[C@@H](C)[C@@H](O)[C@@H](C)[C@H](OC(C)=O)[C@@H]1C` [RIFAMPIN], it took 0.5 µM (≈ 0.411 µg/mL) to inhibit growth in data set [1] (MIC). For the same molecule, the “log(activity)” value in data set [4] is 1.3; in [5] it was 2. The Activity in data set [6] worked out at 3.3 ×10⁵ CFU. Further, the inhibition at 48 h, 50 ug/ml in data set [3] was determined as 23.5%.

As for `N#C/C(=C\c1ccc(-c2cc(C(=O)O)cc(C(=O)O)c2)o1)c1nc2ccccc2s1`, in data set [1], the lowest concentration to inhibit growth (MIC) was 60.1 µM (≈ 25 µg/mL). For the same molecule, the “log(activity)” value in [4] is on record as 2.8. The molecule further displayed an IC50 in [2] of 1.15 µM. For the same molecule, the inhibition at 48 h, 50 ug/ml in data set [3] was determined as 14.4%.

For the molecule `N#C/C(=C\c1ccc(F)cc1)c1nc2ccccc2s1`, the lowest concentration to inhibit growth in data set [1] (MIC) was 89.3 µM (≈ 25 µg/mL). The molecule also had an IC50 in data set [2] of 4.11 µM. Besides, the inhibition at 48 h, 50 ug/ml in data set [3] turned out to be 10.6%.

As for `N#C/C(=C\c1ccc(O)cc1)c1nc2ccccc2s1`, the MIC in data set [1] is above 89.9 µM. Moreover, the concentration for half-maximal inhibition (IC50) in data set [2] turned out to be 10.4 µM. For the same molecule, the inhibition at 48 h, 50 ug/ml in data set [3] amounted to 2.26%.

Consider `N#C/C(=C\c1ccc(-c2cccc(C(=O)O)c2)o1)c1nc2ccccc2s1`, for which the MIC in [1] is above 67.2 µM. This molecule had a concentration for half-maximal inhibition (IC50) in data set [2] of 3.74 µM. The inhibition at 48 h, 50 ug/ml in [3] stood at 3.12%.

In turn, `N#C/C(=C\c1ccc(-c2ccc(C(=O)O)cc2)s1)c1nc2ccccc2s1` returned an MIC in data set [1] of 2.01 µM (≈ 0.781 µg/mL). Also, the IC50 in data set [2] turned out to be 6.72 µM. Further, the outcome in data set [7] was Active. The inhibition at 48 h, 50 ug/ml in data set [3] amounted to 5.64%.

Regarding `N#C/C(=C\c1ccco1)c1nc2ccccc2s1`, the MIC in data set [1] worked out at 49.6 µM (≈ 12.5 µg/mL). Also, in [2], the IC50 stood at 16.2 µM. For the same molecule, the inhibition at 48 h, 50 ug/ml in [3] worked out at 47.3%.

In [1], `COc1cc(/C=C(\C#N)c2nc3ccccc3s2)cc(OC)c1OC` came in with an MIC above 71 µM. In addition, the midpoint of inhibition in data set [2], the IC50, lay at 64.9 µM. In addition, the inhibition at 48 h, 50 ug/ml in data set [3] amounted to 12.6%.

The molecule `NNC(=O)c1ccncc1` [ISONIAZID] yielded an MIC in data set [1] of 0.4 µM (≈ 0.0549 µg/mL). Moreover, the results for the “log(activity)” value (in data set [4]; in data set [5]; in the data set on Mycobacterium marinum [8]) were 1.2, 1.9 and 2.8, respectively. Besides, the inhibition at 48 h, 50 ug/ml in data set [3] amounted to 93.2%.

`N#C/C(=C\c1ccc(-c2cccc(C(=O)O)c2)s1)c1nc2ccccc2s1` registered an MIC in data set [1] of 64.4 µM (≈ 25 µg/mL). Further, the “log(activity)” value in data set [4] is 2.9; in [5] it was 2.1. Half-maximal inhibition in [2] (IC50) required 5.73 µM. The inhibition at 48 h, 50 ug/ml in data set [3] came out at 18.9%.

As to `N#C/C(=C\c1ccc([N+](=O)[O-])o1)c1nc2ccccc2s1`, in [1], the MIC was above 84.2 µM. Moreover, the “log(activity)” value in [4] was found to be 2.8. Moreover, the IC50 in data set [2] was found to be 19.6 µM. Moreover, in [3], the inhibition at 48 h, 50 ug/ml worked out at 19.6%.

Regarding `N#C/C(=C\c1ccc2c(c1)OCO2)c1nc2ccccc2s1`, the MIC in data set [1] stood at 81.7 µM (≈ 25 µg/mL). The IC50 in data set [2] was 66 µM. In [3], the inhibition at 48 h, 50 ug/ml was 45.7%.

Take `N#C/C(=C\c1ccc(OCC(=O)O)cc1)c1nc2ccccc2s1`: 4.64 µM (≈ 1.56 µg/mL) was the least that counted as inhibitory in data set [1] (MIC). Besides, the “log(activity)” value in [4] stood at 2.8. Moreover, in data set [2], it took 3.08 µM to reach half-maximal inhibition (IC50). Further, the result in data set [7] was Active. In [3], the inhibition at 48 h, 50 ug/ml turned out to be 12.7%.

`N#C/C(=C\c1ccc(-c2ccc(C(=O)O)cc2)o1)c1nc2ccccc2s1` showed an MIC in data set [1] above 67.2 µM. The same molecule returned an IC50 in [2] of 14.1 µM. Moreover, the inhibition at 48 h, 50 ug/ml in data set [3] was 15.2%.

`COc1c(N2C[C@@H]3CCCN[C@@H]3C2)c(F)cc2c(=O)c(C(=O)O)cn(C3CC3)c12` [MOXIFLOXACIN]: the “log(activity)” value amounted to 2.2 in [4], 1.8 in [5] and 2.7 in the data set with Mycobacterium marinum [9].

On to `N#C/C(=C\c1ccc(O)cc1O)c1nc2ccccc2s1`, for which the lowest concentration to inhibit growth in data set [1] (MIC) was 10.6 µM (≈ 3.12 µg/mL). In [2], this molecule had an IC50 of 23.2 µM. Moreover, in data set [3], the inhibition at 48 h, 50 ug/ml is 45.7%.

Regarding `N#C/C(=C\c1c[nH]c2ccccc12)c1nc2ccccc2s1`, the MIC in data set [1] was above 83.1 µM. This molecule came in with an IC50 in data set [2] of 37.9 µM. Moreover, the inhibition at 48 h, 50 ug/ml in data set [3] was found to be 45.7%.

In data set [1], `COc1ccc(/C=C(\C#N)c2nc3ccccc3s2)cc1OC` returned an MIC above 77.6 µM. Moreover, inhibition in data set [2] was half-maximal at 61.4 µM (IC50). Moreover, the inhibition at 48 h, 50 ug/ml in data set [3] amounted to 32.5%.

As to `COc1cc(/C=C(\C#N)c2nc3ccccc3s2)ccc1O`, the MIC in data set [1] came out at 20.3 µM (≈ 6.26 µg/mL). Besides, in data set [2], it took 7.83 µM to reach half-maximal inhibition (IC50). The inhibition at 48 h, 50 ug/ml in data set [3] came to 34.8%.

In data set [1], `N#C/C(=C\c1cccs1)c1nc2ccccc2s1` yielded an MIC above 93.3 µM. The same molecule yielded an IC50 in [2] of 92.6 µM. Also, in data set [3], the inhibition at 48 h, 50 ug/ml came out at 17.3%.

On to `N#C/C(=C\c1ccc([N+](=O)[O-])s1)c1nc2ccccc2s1`, for which the MIC in data set [1] is above 79.9 µM. In addition, the IC50 in data set [2] was 54.8 µM. In addition, the inhibition at 48 h, 50 ug/ml in data set [3] was found to be 60.3%.
